# LEDGF integ inh = blocks HIV-1 LEDGF/p75-dependent DNA integration. TR-FRET IN-LEDGF/p75 DNA integration, Eu/Cy5. inhibition, % at 3.7 µM. 370,000 compounds, 0.64% hits. AID 743269;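 active = inhibition above the screen-wide mean plus 3 SD, cut at about 13% in these data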;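 note: signal is the Cy5 over europium emission ratio at 671 and 618 nm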
# MBD2 inh = MBD2-methylated oligo binding inhibition. TR-FRET, MBD2 binding to methylated oligonucleotide. inhibition, % at 4.4 µM. AID 686964. Q9UBB5. 370,000 compounds, 0.31% hits; in the data active = inhibition above about 13%
# Rin1-Abl PPI inh = blocks binding of human Rin1 to Abl. TR-FRET Rin1/Abl binding, biochemical. inhibition, % at 7.35 µM. 360,000 compounds, 0.4% hits. AID 588664; in the data active = inhibition above about 5%, passing the limit was not always enough
# UHRF1 MBD2 ctr = UHRF1 methyl-DNA binding inhibition. AID 687016. UHRF1 binding to methylated oligo, TR-FRET. inhibition, % at 4.4 µM. 370,000 compounds, 0.75% hits. Q96T88; in the data active = inhibition above about 21%;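 note: UHRF1 SRA domain binding a hemimethylated CpG hairpin DNA probe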
# TDP2 absorb = blocks human TDP2 phosphodiesterase activity; O95551; recombinant TDP2, T5PNP hydrolysis, p-nitrophenol absorbance 415 nm; inhibition, % at 12.8 µM; 370,000 compounds, 0.34% hits;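 active = inhibition above the mean of all tested compounds plus 3 SD, set per campaign, cut at about 25% in these data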
# Target sequence (O95551 whole entry, looked up): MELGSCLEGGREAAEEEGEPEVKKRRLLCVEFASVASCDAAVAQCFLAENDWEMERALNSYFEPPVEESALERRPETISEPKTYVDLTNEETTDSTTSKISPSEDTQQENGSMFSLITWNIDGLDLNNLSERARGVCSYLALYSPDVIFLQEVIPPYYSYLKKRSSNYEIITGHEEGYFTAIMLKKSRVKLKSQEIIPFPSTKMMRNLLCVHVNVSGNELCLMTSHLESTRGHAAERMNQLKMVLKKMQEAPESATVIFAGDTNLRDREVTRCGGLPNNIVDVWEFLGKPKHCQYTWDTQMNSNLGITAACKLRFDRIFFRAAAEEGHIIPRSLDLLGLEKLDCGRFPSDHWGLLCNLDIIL
#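 Material: recombinant human TDP2; quantity: TDP2 enzyme at 120 nM final; medium: Tris-HCl pH 7.5 with MgCl2; compound: single concentration, 12.8 µM nominal, with 1% DMSO; incubation: 2 h enzyme incubation at 37 °C; signal: epi absorbance; measure: percent inhibition; benchmarks: high control without enzyme, low control DMSO plus TDP2; repeats: singlicate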
# IN multimer up = activates HIV-1 integrase multimerization in LEDGF counter-screen | activation, % at 7.7 µM | 2,000 compounds, 17% hits | TR-FRET HIV-1 integrase multimerization, biochemical | shares compounds with LEDGF integ inh; in the data active = activation above about 8.9%
# TR-FRET interf = counter-screen for LEDGF/p75 integration inhibitors: TR-FRET optical interference; TR-FRET optical interference counterscreen, HIV-1 IN multimerization; shares compounds with LEDGF integ inh; 2,000 tested, under 10 active; inhibition, % at 7.7 µM;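 active = inhibition above the mean over all tested compounds plus 3 SD, which no compound reached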
# LEDGF integ conf = LEDGF/p75-dependent HIV-1 integration inhibition, confirmation; shares compounds with LEDGF integ inh; inhibition, % at 3.7 µM; AID 1053136; TR-FRET LEDGF/p75-dependent HIV-1 integration, biochemical; 2,000 compounds, 36% hits; in the data active = inhibition above about 14%
# A number is an active result; n = inactive; x = no result given. Sampled rows, rich in hits. Any-hit rate of the full collection: about 1.9%.
SMILES,LEDGF integ inh,MBD2 inh,Rin1-Abl PPI inh,UHRF1 MBD2 ctr,TDP2 absorb,IN multimer up,TR-FRET interf,LEDGF integ conf
CC(C)(C)C(=O)N1Cc2cc(-c3ccccc3)ccc2-n2nncc2C1,14.8,n,n,n,n,n,n,n
Fc1ccc(N2Cc3ccccc3-n3nncc3C2)cc1,20.6,n,n,n,n,n,n,19.2
COc1ccc(-c2nn(CCC#N)cc2C(=O)NCc2ccccc2)cc1OC,n,n,n,n,n,x,x,x
COc1cc(CC(=O)N2C[C@H]3C[C@@H](C2)c2cccc(=O)n2C3)cc(OC)c1OC,n,n,n,n,n,x,x,x
COc1ccc2c(c1)NP(=S)(c1ccccc1)N2C (configuration not stated),18.2,n,n,n,n,n,n,n
Cc1ccc(S(=O)(=O)N2Cc3cc(-c4cccc(F)c4)ccc3-n3nncc3C2)cc1,n,n,n,n,n,x,x,x
Cc1ccc(-n2c(=S)[nH]c3ccc(C)cc3c2=O)cc1,n,n,n,n,n,x,x,x
O=S(=O)(c1cc(Cl)cc(Cl)c1)N1Cc2cc(-c3cccc(F)c3)ccc2-n2nncc2C1,n,n,n,n,n,x,x,x
CC12CC3CC(C)(C1)CC(N)(C3)C2,n,n,n,n,n,x,x,x
C=CCN=C(SCC(=O)c1ccc(Cl)cc1)c1c(O)n(C)c(=O)n(C)c1=O,n,n,n,n,n,x,x,x
CN1C[C@H](CO)C[C@@H]2c3cccc4[nH]cc(c34)C[C@H]21,n,n,n,n,n,x,x,x
CC(=NCCN1CCCCC1)c1c(O)[nH]c(=O)[nH]c1=O,n,n,n,n,n,x,x,x
CCC(CO)NC(=O)C1C=C2c3cccc4[nH]cc(c34)CC2N(C)C1 (configuration not stated),21.3,n,n,n,n,n,n,n
COc1cc(C2c3cc(O)c(OC)cc3CC3C(=O)OCC32)ccc1O (configuration not stated),13.9,n,n,n,n,n,n,n
CC[C@@H](CO)NC(=O)[C@@H]1C=C2c3cccc4[nH]cc(c34)C[C@H]2N(C)C1,14.1,n,n,n,n,n,n,16.7
Fc1cccc(-c2ccc3c(c2)CN(c2cccc(Cl)c2)Cc2cnnn2-3)c1,33.6,n,n,n,n,n,n,20.3
C=C1C(=O)O[C@@H]2C[C@@H](C)[C@@H]3C=CC(=O)[C@@]3(C)[C@@H](OC(=O)CC(=O)O[C@H]3[C@@H]4C(=C)C(=O)O[C@@H]4C[C@@H](C)[C@@H]4C=CC(=O)[C@]43C)[C@H]12,25.0,n,n,n,n,n,n,59.2

# Source: PubChem BioAssay (The Scripps Research Institute Molecular Screening Center)
